# Bioassay records (PubChem BioAssay)
# N-glyco inh: increase of ERlucT glycosylation luciferase signal, primary screen, N-linked glycosylation inhibitor project, D54 ERlucT cells, luminescence, set 2; hit rate 0.23% among 360,000; reporter increase, % at 12.5 µM; D54 ERlucT glycosylation luciferase reporter, 24 h; percent of 100 nM tunicamycin response;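 active = mean luciferase reporter signal, scaled so untreated is 0 and the glycosylation-blocking control 100, at or above a set limit in every replicate; inconclusive = mean reaches the limit but not every replicate does; inactive = mean below the limit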;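 also: luciferase carries N-glycosylation sites so blocking glycosylation raises the light; 0% = median of neutral control wells and 100% = median of 100 nM tunicamycin wells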
# MsrA inh: bovine MsrA enzyme inhibitors, primary screen, biochemical, absorbance, HTS; Methionine sulfoxide reductase A (Bos taurus); purified bovine MsrA, absorbance read-out; inhibition, % at 15.5 µM; hit rate 0.75% among 360,000; AID 651718, 2012; in the data active = inhibition above about 4.5%;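 also: 0% = vehicle wells with enzyme and 100% = reference inhibitor wells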
# aDG glyco up: activators of alpha-DG glycosylation, primary screen, uHTS, Pro5-aDG cells, AlphaScreen | alpha-DG glycosylation AlphaScreen (IIH6); 0% Pro5, 100% B10-LARGE cell signal | AID 624168, 2012 | hit rate 0.22% among 360,000 | activation, % at 10 µM;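 active = activation of at least 8% versus controls, or a plate z-score of at least 8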;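 also: Pro5 are CHO cells carrying HIG-tagged alpha-DG that lacks glycosylation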
# Vif imaging: HIV Vif self-association inhibitors, primary screen, imaging, HEK293T, single point; HEK293T cells, Vif self-association by quenched fluorescence, 24 h; inhibition, % at 7.49 µM; hit rate 0.35% among 340,000; AID 602346, 2012; in the data active = inhibition above about 50%, passing the limit was not always enough; inconclusive = no clear call, values can overlap the other calls; inactive = below about 31%
# UCH37 inh: inhibitors of human UCH37 deubiquitinase, primary screen, biochemical, Ub-AMC cleavage, fluorescence. hit rate 0.33% among 330,000. Ubiquitin carboxyl-terminal hydrolase isozyme L5 (Homo sapiens), Q9Y5K5. purified proteasome/UCH37. inhibition, % (no concentration beside the values). AID 588478, 2011;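 active = mean inhibition over replicate wells above about 20%, limit read from the data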;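 also: 0% = compound-free wells with enzyme and 100% = wells lacking proteasome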
# Target sequence (Q9Y5K5 whole entry, looked up): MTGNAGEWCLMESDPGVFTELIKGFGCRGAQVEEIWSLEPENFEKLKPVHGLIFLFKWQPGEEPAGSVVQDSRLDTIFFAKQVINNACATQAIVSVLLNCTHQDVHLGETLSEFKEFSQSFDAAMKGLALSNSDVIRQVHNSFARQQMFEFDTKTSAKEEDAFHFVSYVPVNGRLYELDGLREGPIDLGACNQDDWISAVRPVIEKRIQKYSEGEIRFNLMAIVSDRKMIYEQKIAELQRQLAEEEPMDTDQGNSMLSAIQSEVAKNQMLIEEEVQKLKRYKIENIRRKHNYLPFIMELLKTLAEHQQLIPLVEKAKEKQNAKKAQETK
#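 Reagent: Ub-AMC substrate; assay system: Proteasome-associated human UCH37 deubiquitinase; controls: no-proteasome and no-compound wells; read-out: % inhibition of Ub-AMC cleavage fluorescence; timing: 30 min preincubation with enzyme, 25 min cleavage at room temperature; signal: AMC fluorescence from Ub-AMC cleavage, excitation 355 nm, emission 460 nm; buffer or medium: Tris-HCl pH 7.4 plus ovalbumin, ATP-MgCl2, DTT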
# MsrA act: bovine MsrA enzyme activators, primary screen, biochemical, absorbance, HTS | purified bovine MsrA, absorbance read-out | hit rate 0.3% among 360,000 | activation, % at 10.6 µM | Methionine sulfoxide reductase A (Bos taurus); in the data active = activation above about 7.5%;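 also: 0% = vehicle and 100% = reference activator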
# * marks the source's active call; other numbers are inactive results; i = inactive; u = inconclusive; x = no result given. Most compounds without a hit are left out; they make up all but 1.9% or so of the library.
SMILES,N-glyco inh,MsrA inh,aDG glyco up,Vif imaging,UCH37 inh,MsrA act
COC(=O)c1cccc(-n2sc3ccccc3c2=O)c1,-3,1,1,-2,5,11*
NC(=O)c1ccccc1OCC(=O)NS(=O)(=O)c1ccccc1,3,0,0,56*,2,-5
C[n+]1c2n(c3ccccc31)N=C(c1ccc(Br)cc1)CS2,37*,1,0,-9,10,3
Cc1c(C)c2c(OCC(=O)NCC(=O)NCC(=O)O)cc3c(c2oc1=O)CCC(C)(C)O3,1,4.5*,0,10,i,-4
COC(=O)NN=Cc1ccc([N+](=O)[O-])s1,x,x,x,x,12,x
O=C(O)c1ccc(N=NC(=NNc2ccc(C(=O)O)cc2)c2ccccc2)cc1,x,x,x,x,7,x
O=C(NN=Cc1ccc(N2CCOCC2)cc1)c1ccccn1,x,x,x,x,12,x
COc1ccc(C(=O)NN=Cc2sc(N3CCOCC3)nc2-c2ccccc2)cc1OC,x,x,x,x,3,x
CCOC(=O)C(N)CSC1CC(=O)N(c2ccc(C(=O)OC)cc2)C1=O (stereo unspecified),-1,0,0,-8,-2,11*
CN(C)/C=C(\C#N)C(=O)NN=Cc1ccc(Cl)cc1,x,x,x,x,6,x
Cc1cc(O)c2c(c1O)C(=O)[C@]13C(=C2O)C(=O)[C@@H]2[C@@H](O)[C@H]1[C@@H]1[C@H](O)[C@H]3C(=O)C3=C(O)c4c(O)cc(C)c(O)c4C(=O)[C@]312,-3,x,1,-19,21*,-3
Oc1ccc2ccccc2c1C=NNc1ccccc1,x,x,x,x,-11,x
CC(Cn1nnc([N+](=O)[O-])n1)=NNC(=O)c1ccccc1O,x,x,x,x,4,x
O=C(Cc1ccccc1)NN=C/C=C/c1cccc([N+](=O)[O-])c1,x,x,x,x,2,x
COc1cc(CNCc2ccccc2)c(Br)cc1OC1CCCC1,-5,1,0,75*,0,-4
CC(C)C=NNC(=O)c1cc(Br)ccc1O,x,x,x,x,-80,x
Cc1ccc(C=NNC(=O)c2sccc2OCc2ccc(F)cc2)cc1,x,x,x,x,-2,x
O=C(COc1ccc([N+](=O)[O-])cc1)NNC(=O)c1cccs1,0,1,0,53*,5,0
O=C(NN=CC1C(c2ccccc2)C1(Cl)Cl)c1cccc(Br)c1 (stereo unspecified),x,x,x,x,-6,x
O=C(Nc1cnccn1)Nc1cccc(Cl)c1Cl,5,2,0,-1,-1,-4
O=C(Nc1cccnc1)c1ccc([N+](=O)[O-])s1,0,2,9.7*,11,10,13*
COc1cc(-c2cc3nc(NCCc4ccncc4)ccn3n2)cc(OC)c1OC,28*,1,0,-8,x,1
Cc1c(/C(O)=C2\C(=O)C(=O)N(CCN(C)C)C2c2cccs2)cnn1-c1ccccc1 (stereo unspecified),-1,4.6*,0,2,5,-7
O=C(N/N=C/c1ccc(Cl)cc1)c1sccc1OCc1ccc(F)cc1,33*,2,0,16,x,-1
Cc1cccn2c(=O)c3cc(C(=O)NC4CCCC4)c(=N)n(CCc4ccccc4)c3nc12,30*,2,0,11,i,-7
Cc1cc(NS(=O)(=O)c2ccccc2)c(C)c(Cl)c1O,-1,1,16*,-2,3,-9
NC(=O)c1cc2ccccc2oc1=NNC(=O)c1cccc(Cl)c1,x,x,x,x,2,x
Cc1nc2ccccc2n1C(=NS(=O)(=O)c1ccccc1)c1ccccc1,x,x,x,x,2,x
Cc1ccc(CON=CC2=C(Cl)c3ccccc3CC2)cc1,x,x,x,x,3,x
CCc1ccc(S(=O)(=O)N=C2C=C(Sc3ncn[nH]3)C(=O)c3ccccc32)cc1,x,x,x,x,80*,x
